Reference: BindingDB's records for doi:10.1016/j.ejmech.2011.01.016 (National Institute of Pharmaceutical Education and Research, 2011)

These compounds were tested against Reverse transcriptase (Human immunodeficiency virus 1, UniProt Q9WKE8) (assay: Inhibition of Human immunodeficiency virus 1 NL4.3 reverse transcriptase activity).
Method in brief: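 Colorimetric HIV-1 reverse transcriptase inhibition assay run with a commercial RT assay kit per the manufacturer's protocol; nevirapine positive control; IC50 determined.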
Compound `COc1cc2c(cc1O)-c1cc3ccc(OC)c(OC)c3c[n+]1CC2` [2-hydroxy-3,9,10-trimethoxy-5,6-dihydroisoquino[3,2-a]isoquinolinium] has an IC50 of 171 µM.
With `COc1ccc2cc3[n+](cc2c1OC)CCc1cc2c(cc1-3)OCO2` [Berberinechloride] the IC50 was 297 µM.
With `COc1cc2c(cc1O)CC[n+]1cc3c(OC)c(OC)ccc3cc1-2` [jatrorrhizine] the IC50 was 209 µM.
